Assay results: ChEMBL document CHEMBL1153752, “Hymenopsins A and B and a macrophorin analogue from a fungicolous Hymenopsis sp” (2010)
The source made the active and inactive calls. No cut-off for these calls is given here.

Legend:
[1] = system: Aspergillus flavus; test: Antifungal activity against Aspergillus flavus NRRL 6541 at 200 ug/disk by disk diffusion method; format: functional
[2] = system: Staphylococcus aureus; test: Antibacterial activity against Staphylococcus aureus ATCC 25923 at 200 ug/disk by disk diffusion method; format: functional; conditions: for zone of inhibition at 200 µg/disc: read-out: IZ
Method in brief: (§1)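 Standard paper-disk diffusion assay. Test material was loaded at 200 μg/disk, and gentamicin sulfate was run as the standard at 50 μg/disk. The C. albicans assay used the same 200 μg/disk level. The read-out was the diameter of the zone of inhibition in mm.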

[3] = system: Bacillus subtilis; test: Antibacterial activity against Bacillus subtilis ATCC 6051 at 200 ug/disk by disk diffusion method; format: functional; conditions: for zone of inhibition at 200 µg/disc: read-out: IZ; method in brief: as §1
[4] = system: Fusarium verticillioides; test: Antifungal activity against Fusarium verticillioides NRRL 25457 at 200 ug/disk by disk diffusion method; format: functional
[5] = system: Candida albicans; test: Antifungal activity against Candida albicans ATCC 14053 at 200 ug/disk by disk diffusion method; format: functional, organism-based; method in brief: as §1
[6] = system: Staphylococcus aureus; test: Antibacterial activity against Staphylococcus aureus ATCC 25923 at 50 ug/disk by disk diffusion method; format: functional, organism-based; method in brief: as §1
[7] = system: Bacillus subtilis; test: Antibacterial activity against Bacillus subtilis ATCC 6051 at 50 ug/disk by disk diffusion method; format: functional, organism-based; method in brief: as §1
[8] = system: Fusarium verticillioides; test: Antifungal activity against Fusarium verticillioides NRRL 25457 at 25 ug/disk by disk diffusion method; format: functional, organism-based
[9] = system: Aspergillus flavus; test: Antifungal activity against Aspergillus flavus NRRL 6541 at 25 ug/disk by disk diffusion method; format: functional, organism-based
[10] = system: Candida albicans; test: Antifungal activity against Candida albicans ATCC 14053 at 25 ug/disk by disk diffusion method; format: functional, organism-based

| Compound | zone of inhibition at 200 µg/disc [2] | zone of inhibition at 200 µg/disc [3] | inhibition zone (IZ) [5] | inhibition zone (IZ) [1] | inhibition zone (IZ) [4] | also measured |
| --- | --- | --- | --- | --- | --- | --- |
| C=C1CC[C@H]2[C@](C)(CO)CCC[C@]2(C)[C@H]1C[C@@]12O[C@@H]1C(=O)[C@]1(CO)O[C@@H]1C2=O | 32 mm | 32 mm | inactive | – | – | zone of inhibition at 200 µg/disc ([1]; read-out: IZ): 20 mm; zone of inhibition at 200 µg/disc ([4]; read-out: IZ): 20 mm |
| C[C@@]1(CO)CCC[C@]2(C)[C@H]3C[C@@]45O[C@@H]4[C@H](O)[C@]4(CO)O[C@@H]4[C@]5(O)CC3=CC[C@@H]12 | – | – | inactive | inactive | inactive | inhibition zone (IZ) [2]: inactive; inhibition zone (IZ) [3]: inactive |
| C[C@@]1(CO)CCC[C@]2(C)[C@H]3C[C@@]45O[C@@H]4C(=O)[C@]4(CO)O[C@@H]4[C@]5(O)CC3=CC[C@@H]12 [HYMENOPSIN B] | 21 mm | 21 mm | inactive | inactive | inactive | – |
| GENTAMICIN SULFATE | – | – | inactive | – | – | inhibition zone (IZ) [6]: 25 mm; inhibition zone (IZ) [7]: 25 mm |
| NYSTATIN | – | – | – | – | – | inhibition zone (IZ) [8]: Active; inhibition zone (IZ) [9]: Active; inhibition zone (IZ) [10]: Active |
